Only some compounds are listed: those with a hit (about 2.9% of all), similar ones and a draw of the others.
Kir21 inh: Kir2.1 (mouse) channel inhibition. P35561. HEK293-Kir2.1, FluxOR thallium flux fluorescence; stronger effect = lower value. B-score at 10 µM. 0.85% of 310,000 active. AID 1672;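 active = fluorescence ratio B-score at or below minus 3 SD of library scores, with starting-brightness B-score within 2 SD, cut at about -4.2 in these data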;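 also: channel flux triggered by added potassium and thallium sulfate stimulus; B-score of peak minus minimum fluorescence over baseline after thallium stimulus; more negative B-score means stronger Kir2.1 block with less thallium influx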
TRPC4 inh: blocks the mouse TRPC4 cation channel; Q9QUQ5; HEK293 TRPC4beta/mu-opioid, DAMGO-evoked Fluo4 calcium flux; stronger effect = lower value; B-score at 10 µM; 0.39% of 300,000 active; AID 2247;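 active = B-score over 3 SD under the library average, no early fluorescence shift, positive overall ratio signal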
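Material: HEK293 cells with stable TRPC4beta plus mu-opioid receptor expression; probe or stimulus: DAMGO in two steps, submaximal then maximal; technique: Fluo4 calcium fluorescence by kinetic imaging, 5 s 1 Hz baseline; measure: integrated fluorescence ratio relative to baseline, converted to per-well B score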
TRPC4 act: TRPC4 (mouse) channel activation. Q9QUQ5. HEK293 TRPC4beta/mu-opioid, Fluo4 calcium fluorescence; stronger effect = higher value. AID 2237. 0.49% of 310,000 active. B-score at 10 µM;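 active = B-score above 5 SD of library B-scores, and initial fluorescence ratio not above library mean plus 5 SD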;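 also: positive B-score marks a calcium rise read as TRPC4 activation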
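Material: HEK293 stable line with TRPC4beta plus mu-opioid receptor; technique: Fluo4 calcium-sensitive dye fluorescence, kinetic, 1 Hz baseline; timing: Fluo4 dye loading 45 min at room temperature, 110 s recording; controls: assay buffer as low control, maximal DAMGO as high control; read-out: integrated baseline-normalised fluorescence ratio, converted to per-well B score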
TRPC6 activator: activators of mouse TRPC6 channel; AID 2550; 0.13% of 310,000 active; B-score at 10 µM; Q61143; HEK293-TRPC6 membrane potential dye fluorescence; stronger effect = higher value;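 active = B-score of the integrated fluorescence ratio above library mean plus 3 SD, and starting fluorescence ratio within library mean plus 5 SD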;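 also: higher score means more depolarization so channel activation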
Target sequence (Q61143 whole entry, looked up): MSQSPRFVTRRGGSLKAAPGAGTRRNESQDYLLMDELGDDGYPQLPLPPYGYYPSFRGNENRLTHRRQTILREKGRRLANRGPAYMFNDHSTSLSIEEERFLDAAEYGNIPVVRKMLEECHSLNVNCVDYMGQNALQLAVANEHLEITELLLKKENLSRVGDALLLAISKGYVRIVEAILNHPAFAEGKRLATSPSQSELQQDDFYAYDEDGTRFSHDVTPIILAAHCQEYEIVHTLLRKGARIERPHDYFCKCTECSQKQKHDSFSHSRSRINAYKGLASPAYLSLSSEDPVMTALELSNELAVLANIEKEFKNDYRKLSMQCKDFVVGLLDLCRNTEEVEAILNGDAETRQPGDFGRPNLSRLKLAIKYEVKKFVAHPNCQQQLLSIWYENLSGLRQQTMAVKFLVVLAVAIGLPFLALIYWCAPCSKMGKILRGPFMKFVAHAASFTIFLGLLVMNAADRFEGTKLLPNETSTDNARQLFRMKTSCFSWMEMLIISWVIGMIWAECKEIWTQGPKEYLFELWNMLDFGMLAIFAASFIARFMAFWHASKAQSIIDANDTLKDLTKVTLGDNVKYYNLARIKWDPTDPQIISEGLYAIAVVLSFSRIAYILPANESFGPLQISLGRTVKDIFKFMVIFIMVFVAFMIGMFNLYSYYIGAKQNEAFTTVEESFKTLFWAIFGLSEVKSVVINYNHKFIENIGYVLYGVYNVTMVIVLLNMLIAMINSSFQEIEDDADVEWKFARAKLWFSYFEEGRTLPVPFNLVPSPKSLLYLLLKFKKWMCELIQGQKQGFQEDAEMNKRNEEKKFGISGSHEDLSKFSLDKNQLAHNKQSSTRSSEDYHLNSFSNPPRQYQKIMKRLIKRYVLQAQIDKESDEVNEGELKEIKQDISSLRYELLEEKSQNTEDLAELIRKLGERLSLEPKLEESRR
TRPC4 potent: allosteric potentiators of mouse TRPC4 channel | Q9QUQ5 | HEK293 TRPC4beta/mu-opioid, DAMGO EC20, Fluo-4 Ca2+ flux; stronger effect = higher value | B-score at 10 µM | 0.42% of 310,000 active;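 active = B-score of calcium response area above 5 SD of library B-scores, with initial fluorescence ratio within 5 SD of library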
TRPC6 inhibitor: inhibitors of mouse TRPC6 channel | 1.1% of 310,000 active | B-score at 10 µM | HEK293-TRPC6, membrane potential dye, ACh-evoked depolarization; stronger effect = lower value | Q61143;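 active = B-score under library mean minus 3 SD, initial fluorescence not abnormally high, positive integrated signal ratio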;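 also: B-score derived from integrated fluorescence ratio over the kinetic read; more negative B-score means stronger inhibition of depolarization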
A number is an active result; – = inactive; · = no result shown.

SMILES	Kir21 inh	TRPC4 inh	TRPC4 act	TRPC6 activator	TRPC4 potent	TRPC6 inhibitor
COc1ccc(OCCSc2ncc(CO)n2C)cc1	–	–	–	–	–	–
COC(=O)C1=C(CS(=O)(=O)c2cc(OC)ccc2OC)NC(=O)NC1c1ccc(O)c(OC)c1 (stereo not drawn)	–	–	–	–	–	–
O=C(Nc1ccc(F)cc1)Nc1cc(S(=O)(=O)N2CCOCC2)ccc1N1CCCC1	–	–	–	–	39	–
CCN1CCN(c2c(Cl)cccc2NC(=O)c2ccco2)CC1	–	–	65	–	–	–
CCOC(=O)COc1ccc2ccccc2c1/C=C/[N+](=O)[O-]	–	–	–	–	–	–
Cc1cc(C)c2c(=O)n(CC(=O)Nc3cccc(Cl)c3C)sc2n1	–	–	–	–	16	–
CCn1c(O)c(C=Nc2ccccc2)sc1=S	–	–	–	–	–	–
Cc1sc2ccc3sccc3c2[n+]1C	–	–	–	–	–	-5.4
O=C(c1ccc(Br)cc1)N1CCN(c2ncccn2)CC1	–	–	–	–	–	–
COc1ccc(/C=N\NC(=O)c2cc(O)c(O)c(O)c2)cc1COc1ccc(C(=O)OCC(C)C)cc1	–	–	–	–	–	–
Cc1sc2ncnc(NCC(O)c3ccccc3)c2c1C (stereo not drawn)	–	–	–	–	–	–
COc1ccc(C(CNC(=O)c2cccc(NS(=O)(=O)c3ccc(Br)cc3)c2)N(C)C)cc1 (stereo not drawn)	–	–	154	–	–	–
CC(=O)c1ccc2c(c1)N(C)c1ccccc1S2	–	-6	–	–	–	–
Cc1ccc(OC(C)C(=O)N2CCCc3ccccc32)cc1 (stereo not drawn)	-5.5	–	–	–	–	–
CN(CCCCCCN(C)Cc1ccccc1O)Cc1ccccc1O	-5.2	–	–	–	–	–
CCn1cc(CCC(=O)NC(C)c2ccccc2)c2ccccc21 (stereo not drawn)	-6.1	–	–	–	–	–
c1ccc(C2CC(c3ccccc3)n3c(nc4ccccc43)N2)cc1 (stereo not drawn)	–	–	–	–	–	–
CCCN1CCN(C(=O)c2oc3ccccc3c2NC(=O)COc2ccc(OC)cc2)CC1	–	–	–	–	–	–
CN1CCCN(S(=O)(=O)c2ccc(Cl)c(Cl)c2)CC1	–	–	–	–	12	–
CCOC(=O)N1CCC(NC(=O)c2cccc3c2C(=O)N(c2ccc(OC)cc2)C3)CC1	–	–	–	–	–	-7.8
C=CCn1c(CSCc2ccc(C)cc2)nnc1SCC(=O)NCc1ccccc1	–	–	–	–	–	–
Cc1ccc(S(=O)(=O)NCCc2ccccc2)cc1	–	–	–	–	–	–
Cn1nnnc1SCCNCc1cc(Cl)ccc1OCc1ccccc1	–	–	–	–	–	–
O=C(Oc1ccc(/C=N/Nc2ccccc2)cc1)c1ccccc1	-4.6	–	–	–	–	–
Cc1cc(C)c2nc(C(F)(F)F)c(C#N)c(N)c2c1	–	–	–	–	–	–
SMILES	Kir21 inh	TRPC4 inh	TRPC4 act	TRPC6 activator	TRPC4 potent	TRPC6 inhibitor
CCC(C(=O)NCCc1c[nH]c2ccc(C)cc12)c1ccccc1 (stereo not drawn)	-4.5	–	–	–	–	–
CCCS(=O)(=O)c1c(S(=O)(=O)CCC)c2cnccn2c1C(=O)c1ccc(Cl)cc1	–	–	–	–	12	–
CCN(CC)C(=O)Cn1cc(S(=O)(=O)CC(=O)NC2CCCCC2)c2ccccc21	–	–	–	–	–	–
CC1CCN(C(=O)COc2ccc3ccccc3c2Br)CC1	–	–	–	–	–	–
Fc1ccc(N2CCN(Cc3cn[nH]c3-c3ccccc3)CC2)cc1	–	–	–	–	–	–
COc1ccc(NC(C)=O)cc1NC(C)C(=O)Nc1cc(C(F)(F)F)ccc1N1CCOCC1 (stereo not drawn)	–	–	–	–	27	–
COc1ccc2nc(SCC(N)=O)[nH]c2c1	–	–	–	–	–	–
CN(C)N1C(N)=C(C#N)C(c2cccs2)C2=C1CC(C)(C)CC2=O (stereo not drawn)	–	–	–	–	–	–
Cc1cc(Br)ccc1NC(=S)NCCc1ccccc1	–	–	–	–	–	–
CCOC(=O)NN1C(=O)c2ccccc2NC1c1ccc(OC)c(OC)c1 (stereo not drawn)	–	–	–	–	–	–
COc1cc(/C=C2/SC(=S)N(CC(=O)O)C2=O)ccc1OC(=O)c1ccco1	–	–	–	–	–	–
CN(C)c1ccc(-c2nc3ccccc3n2C)cc1	–	–	46	–	–	–
COc1cc(C(=O)Nc2ccc3nc(N4CCN(C)CC4)cc(C)c3c2)cc(OC)c1OC	–	–	–	–	–	–
NC(N)=NC(=O)Cc1c(Cl)cccc1Cl	–	–	46	–	–	–
CCCCC(c1nnnn1CC1CCCO1)N1CCN(Cc2ccccc2)CC1 (stereo not drawn)	–	-6	93	–	–	–
OCCN(CC#CC(O)(c1ccccc1)c1cccc(F)c1)CCO (stereo not drawn)	–	–	–	–	–	–
Cc1ccc(C)c(NC(=O)C2CCCN(S(=O)(=O)c3c(C)nn(C)c3C)C2)c1 (stereo not drawn)	–	–	–	–	–	–
NS(=O)(=O)c1ccc(CCNC(=O)CC(c2ccccc2)c2ccccc2)cc1	–	–	–	–	–	–
COc1ccc(-c2cc(C(=O)N3CC(C)CC(C)C3)c3ccccc3n2)cc1 (stereo not drawn)	–	–	–	–	18	–
CCOC(=O)C(Cc1ccccc1)C(=O)c1ccco1 (stereo not drawn)	–	–	–	–	–	–
CC(C)=CCc1c(O)cc2c(c1O)C(=O)CC(c1ccccc1)O2 (stereo not drawn)	–	–	–	–	–	–
CC(C)CC(=O)NC(=S)NCCc1ccccc1	–	–	–	–	–	–
CCOc1ccc(/C=C/[N+](=O)[O-])c2ccccc12	-8.31	–	–	–	–	–
O=C(Cn1ncn2nc(-c3ccccc3)cc2c1=O)NCc1ccccn1	–	–	–	–	–	–
Cc1ccc(S(=O)(=O)c2ccc([N+](=O)[O-])cn2)cc1	–	–	–	–	–	–
S=C(NCc1ccccc1)NC1CCCc2ccccc21 (stereo not drawn)	-6.2	–	–	–	–	–
c1ccc(CSc2nnc(Cc3ccccc3)o2)cc1	–	–	–	–	–	–
CCOc1ccc(NC(=O)CN(C)C(=O)Cn2cnc3c2c(=O)n(C)c(=O)n3C)cc1OCC	–	–	–	–	–	–

From PubChem
